Results of several laboratories.
Each line is one published result; the experiments were not run side by side.
Target: Serine/threonine-protein kinase 17A (STK17A, Homo sapiens, UniProt Q9UEE5)
Sequence (Q9UEE5 1-414, as in one of the studies): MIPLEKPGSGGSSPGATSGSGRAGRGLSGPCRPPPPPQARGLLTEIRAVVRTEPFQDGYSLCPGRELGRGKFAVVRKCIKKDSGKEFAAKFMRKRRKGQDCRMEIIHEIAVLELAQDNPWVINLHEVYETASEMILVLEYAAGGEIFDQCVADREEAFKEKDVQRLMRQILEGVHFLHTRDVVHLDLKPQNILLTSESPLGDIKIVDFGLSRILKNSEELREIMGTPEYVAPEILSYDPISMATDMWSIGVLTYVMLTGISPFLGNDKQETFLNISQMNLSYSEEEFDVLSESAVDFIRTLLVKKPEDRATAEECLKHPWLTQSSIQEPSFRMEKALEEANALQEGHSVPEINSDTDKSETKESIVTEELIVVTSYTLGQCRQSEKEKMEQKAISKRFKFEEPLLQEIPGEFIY

`NS(=O)(=O)c1ccc(CNc2nc(Nc3cccc(CN4CCOCC4)c3)ncc2Br)cc1` has a remaining activity of 58% (enzyme activity; inhibitor; radiometric; 1 µM).
The remaining signal of `Nc1ncnc2occ(-c3ccc(NC(=O)Nc4cc(C(F)(F)F)ccc4F)cc3)c12` is reported as 55% (cell-free assay; 20 µM).
With `NS(=O)(=O)c1ccc(CNc2nc(Nc3cccc(NC(=O)N4CCCC4)c3)ncc2C2CC2)cc1` the remaining activity was 79% (enzyme activity; inhibitor; radiometric; 1 µM).
The remaining binding of `Cc1noc([C@H]2C[C@@H](c3ccc(C(F)(F)F)cc3)CN(C(=O)N3CCS(=O)(=O)C3)C2)n1` is reported as 100% (cell-free assay; competition with immobilised ligand; 1 µM).
The remaining activity of `O=C(Nc1cccc(Nc2ncc(Br)c(NCCc3cnc[nH]3)n2)c1)N1CCCC1` is reported as 6% (enzyme activity; inhibitor; radiometric; 1 µM).
With `Cc1c(NC(=O)c2cc(C(N)=O)nc3cc(F)ccc23)c(C(F)(F)F)nn1Cc1ccc(C#N)cc1` the remaining binding was 90% (cell-free assay; competition with immobilised ligand; 1 µM).
The remaining activity of `Cc1nn(CC(F)(F)F)cc1Nc1ncc(C2CC2)c(NCCCNC(=O)C2CCC2)n1` is reported as 25% (enzyme activity; inhibitor; radiometric; 1 µM).
With `Oc1cccc(-c2nc(N3CCOCC3)c3oc4ncccc4c3n2)c1` the remaining signal was 93.8% (cell-free assay; 0.5 µM).
For `Brc1cnc(Nc2cccc(CN3CCOCC3)c2)nc1NCCc1c[nH]cn1`, the remaining activity was 8% (enzyme activity; inhibitor; radiometric; 1 µM).
`Cc1ccc(Nc2nccc(N(C)c3ccc4c(C)n(C)nc4c3)n2)cc1S(N)(=O)=O` gave an inhibition of 14% (cell-free assay; 10 µM).
With `Cc1nn(CC(F)(F)F)cc1Nc1nccc(NCCc2cnc[nH]2)n1` the remaining activity was 99% (enzyme activity; inhibitor; radiometric; 1 µM).
`Cc1ccc(NC(=O)c2ccc(C)c(C(F)(F)F)c2)cc1C#Cc1nn(C2CCC(O)CC2)c2ncnc(N)c12` (centres unmarked) has a remaining signal of 140% (cell-free assay; 10 µM).
With `CCCS(=O)(=O)Nc1ccc(F)c(C(=O)c2c[nH]c3ncc(-c4ccc(Cl)cc4)cc23)c1F` the inhibition was under 10% (enzyme activity; inhibitor; 1 µM).
The remaining binding of `O=C(N[C@H]1CCCCC/C=C\C2C[C@@]2(C(=O)O)NC(=O)[C@@H]2C[C@@H](Oc3ccncc3)CN2C1=O)OC1CCCC1` (some centres unmarked) is reported as 100% (binding; competition with immobilised ligand; 1 µM).
The activity vs control of `Cc1cc(NC(=O)c2cccc3cc(-c4cccc5[nH]nc(N)c45)ccc23)ccc1F` is reported as 81% (enzyme activity; inhibitor; 0.1 µM).
With `Cc1ccc(NC(=O)c2ccc(CN3CCN(C)CC3)cc2)cc1Nc1nc(-c2cccnc2)cs1` the remaining signal was 104% (cell-free assay; 0.5 µM).
The remaining binding of `CS(=O)(=O)N1CCCC(NC(=O)[C@H](CCC2CCCCC2)NC(=O)c2ccc(CNc3ncnc4c3nnn4-c3ccccc3)cc2)C1` (some centres unmarked) is reported as 100% (cell-free assay; competition with immobilised ligand; 0.1 µM).
With `Cc1nn(CC(F)(F)F)cc1Nc1nccc(NCc2ccc(S(N)(=O)=O)cc2)n1` the remaining activity was 103% (enzyme activity; inhibitor; radiometric; 1 µM).
For `N#CC1(c2ccccn2)CCN(Cc2cc(C(=O)N3CCCC3)c(=O)n3ccccc23)CC1`, the remaining binding was 96% (cell-free assay; competition with immobilised ligand; 1 µM).
With `O=C(NCCCNc1nc(Nc2cccc(NC(=O)N3CCCC3)c2)ncc1I)c1cccs1` the remaining activity was 2% (enzyme activity; inhibitor; radiometric; 1 µM).
`C[C@@H](c1cccc(C#N)c1)n1cc(Cl)cc(C(N)=O)c1=N` has a remaining binding of 89% (cell-free assay; competition with immobilised ligand; 1 µM).
`Clc1ccc(Nc2nnc(Cc3ccncc3)c3ccccc23)cc1` has a remaining signal of 99.4% (cell-free assay; 0.5 µM).
The remaining binding of `O=C(Nc1ccc(Oc2ccc(F)cc2)cc1)N1CCc2ncccc2[C@H]1c1ccc(F)cc1` is reported as 86% (cell-free assay; competition with immobilised ligand; 1 µM).
For `CNC(=O)c1cc(Oc2ccc(NC(=O)Nc3ccc(Cl)c(C(F)(F)F)c3)cc2)ccn1`, the inhibition was -8% (cell-free assay; 0.3 µM).
`C#Cc1cccc(Nc2ncnc3cc(OCCOC)c(OCCOC)cc23)c1` has a remaining signal of 99.7% (cell-free assay; 0.5 µM).
The remaining binding of `O=C1CCc2cc(Nc3cc(OC4CCOCC4)c([N+](=O)[O-])cc3Cl)ccc2N1` is reported as 95% (cell-free assay; competition with immobilised ligand; 1 µM).
